Data set [1] relates to HT-29. Kind of data set: Inhibition of iodide influx in human HT-29 cells expressing YFP at 10 uM measured after 10 mins for 2 to 12 sec in presence of ATP by fluorescence assay. The class given is functional, cell-based. The gist of the method:
(§1)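 HT-29 cells expressing YFP halide sensor, 10 μM compound, for non-TMEM16A calcium-activated chloride channel. Plate reader fluorescence quenching after iodide addition (activation) or iodide plus ATP addition (inhibition); initial rate of iodide influx computed as linear measure of channel function. Representative of two to four experiment sets.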

Data set [2] is filed under the species Homo sapiens. Kind of data set: Inhibition of ENaC in human primary bronchial epithelial cells assessed as effect on short-circuit current at 10 uM after 10 mins by voltage clamp method. A digest of the protocol:
(§2)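 Primary human bronchial epithelial cells grown at air-liquid interface, mounted in Ussing chambers in symmetrical HCO3−-buffered solutions (95% O2/5% CO2, 37 °C), with Ag/AgCl electrodes. After 10 min preincubation with 10 µM compound, sequential additions were 20 µM amiloride, 20 µM forskolin, 10 µM CFTRinh-172 and 100 µM ATP. Traces represent two to four experiment sets.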

The target in data set [3] is Cystic fibrosis transmembrane conductance regulator (Homo sapiens, UniProt P13569). Kind of data set: Activation of human CFTR expressed in forskolin-stimulated basolateral membrane permeabilized FRT cells co-expressing YFP assessed as increase in short-circuit current by voltage clamp method. It counts as cell-based. The gist of the method: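 Ussing chamber with FRT cells co-expressing human wild-type CFTR and YFP. Basolateral side had HCO3−-buffered solution and the apical side half-Cl− solution. The basolateral membrane was permeabilized with 250 µg/mL amphotericin B. Solutions were gassed with 95% O2/5% CO2 at 37 °C. A low forskolin concentration was added first, then cumulative compound additions, then maximal forskolin and 10 µM CFTRinh-172; n = 3.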
Chain of Cystic fibrosis transmembrane conductance regulator (P13569 whole entry, looked up): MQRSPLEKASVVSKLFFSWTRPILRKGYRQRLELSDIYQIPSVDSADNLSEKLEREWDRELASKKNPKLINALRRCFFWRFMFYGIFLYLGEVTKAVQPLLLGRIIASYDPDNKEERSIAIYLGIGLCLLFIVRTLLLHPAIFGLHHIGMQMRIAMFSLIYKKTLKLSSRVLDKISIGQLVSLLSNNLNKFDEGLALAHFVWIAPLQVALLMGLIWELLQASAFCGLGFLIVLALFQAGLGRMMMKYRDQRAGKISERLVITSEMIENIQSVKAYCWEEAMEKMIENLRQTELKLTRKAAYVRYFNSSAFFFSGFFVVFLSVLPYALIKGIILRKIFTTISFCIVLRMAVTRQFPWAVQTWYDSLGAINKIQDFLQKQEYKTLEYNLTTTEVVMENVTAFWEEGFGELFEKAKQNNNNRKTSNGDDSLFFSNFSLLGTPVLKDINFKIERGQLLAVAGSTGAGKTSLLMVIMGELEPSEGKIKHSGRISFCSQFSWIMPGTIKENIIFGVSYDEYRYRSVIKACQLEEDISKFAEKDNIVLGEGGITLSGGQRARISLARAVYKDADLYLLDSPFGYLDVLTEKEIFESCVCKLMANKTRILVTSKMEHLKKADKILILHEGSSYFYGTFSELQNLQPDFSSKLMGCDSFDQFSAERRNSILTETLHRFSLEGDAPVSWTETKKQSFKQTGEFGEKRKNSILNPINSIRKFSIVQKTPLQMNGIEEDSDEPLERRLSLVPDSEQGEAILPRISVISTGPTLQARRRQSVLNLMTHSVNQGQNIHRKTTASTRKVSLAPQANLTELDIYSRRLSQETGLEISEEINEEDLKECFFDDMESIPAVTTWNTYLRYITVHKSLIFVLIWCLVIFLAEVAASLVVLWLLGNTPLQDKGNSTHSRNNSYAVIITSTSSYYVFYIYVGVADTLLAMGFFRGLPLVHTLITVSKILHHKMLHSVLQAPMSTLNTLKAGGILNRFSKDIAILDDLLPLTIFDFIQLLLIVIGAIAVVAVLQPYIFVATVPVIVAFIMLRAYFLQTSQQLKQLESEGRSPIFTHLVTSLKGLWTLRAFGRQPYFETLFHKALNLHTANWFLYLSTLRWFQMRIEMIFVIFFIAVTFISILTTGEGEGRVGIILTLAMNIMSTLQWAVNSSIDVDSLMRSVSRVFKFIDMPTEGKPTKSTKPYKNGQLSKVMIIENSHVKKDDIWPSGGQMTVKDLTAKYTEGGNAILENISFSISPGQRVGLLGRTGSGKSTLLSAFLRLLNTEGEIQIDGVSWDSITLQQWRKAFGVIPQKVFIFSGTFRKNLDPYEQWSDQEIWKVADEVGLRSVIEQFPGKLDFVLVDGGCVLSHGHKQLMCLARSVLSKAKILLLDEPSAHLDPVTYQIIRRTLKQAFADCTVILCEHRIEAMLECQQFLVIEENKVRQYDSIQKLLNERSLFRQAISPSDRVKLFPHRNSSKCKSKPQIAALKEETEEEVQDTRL

Data set [4] in a line: Cytotoxicity against Fischer rat thyroid cells assessed as effect on cell survival up to 10 uM after 8 hrs by alamar blue assay. The class given is cell-based. A digest of the protocol:
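FRT cells cultured overnight, then incubated 8 h with compound up to 10 μM; 33% DMSO as positive control. Viability read by Alamar Blue; mean ± SEM, n = 8.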

A short description of data set [5]: Solubility of the compound in phosphate buffered solution. It counts as physicochemical.
The subject of data set [6] is HT-29. Kind of data set: Increase of iodide influx in human HT-29 cells expressing YFP at 10 uM measured after 10 mins for 2 to 12 sec by fluorescence assay. It counts as functional, cell-based. The gist of the method:
as §1

A short description of data set [7]: Elevation of cytoplasmic calcium level in Fischer rat thyroid cells co-expressing YFP and human CFTR at 10 uM incubated for 5 mins by fluo-4 dye based fluorescence assay. The class given is ADME. As to conditions: thyroid cell. The gist of the method:
(§3)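 FRT cells in 96-well plates loaded with Fluo-4 NW, pretreated 5 min with 10 μM compound or control; 100 μM ATP added as calcium agonist. Fluorescence followed in plate reader with syringe pumps. Representative of two to four experiment sets.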

For data set [8], the species on record is Homo sapiens. Kind of data set: Inhibition of calcium-activated chloride channel in human primary bronchial epithelial cells assessed as inhibition of ATP-induced short-circuit current at 10 uM preincubated for 10 mins followed by ATP addition by voltage clamp method. A digest of the protocol:
as §2

The nature of data set [9]: Elevation of forskolin-stimulated cAMP level in Fischer rat thyroid cells co-expressing YFP and human CFTR at 10 uM incubated for 10 mins by immunoassay. It counts as ADME, cell-based. The note with it: thyroid cell. The gist of the method: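 FRT cells expressing wild-type CFTR in 12-well plates, PBS-washed, incubated 10 min with 10 μM compound without or with 90 nM forskolin; references were forskolin alone (90 nM, 20 μM) and 20 μM forskolin + 100 μM IBMX. Lysates assayed for cAMP by immunoassay; mean ± SEM, n = 4.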

In data set [10] the target is T1, Anoctamin-1 (Homo sapiens) (UniProt Q5XXA6).
T1 sequence (whole entry): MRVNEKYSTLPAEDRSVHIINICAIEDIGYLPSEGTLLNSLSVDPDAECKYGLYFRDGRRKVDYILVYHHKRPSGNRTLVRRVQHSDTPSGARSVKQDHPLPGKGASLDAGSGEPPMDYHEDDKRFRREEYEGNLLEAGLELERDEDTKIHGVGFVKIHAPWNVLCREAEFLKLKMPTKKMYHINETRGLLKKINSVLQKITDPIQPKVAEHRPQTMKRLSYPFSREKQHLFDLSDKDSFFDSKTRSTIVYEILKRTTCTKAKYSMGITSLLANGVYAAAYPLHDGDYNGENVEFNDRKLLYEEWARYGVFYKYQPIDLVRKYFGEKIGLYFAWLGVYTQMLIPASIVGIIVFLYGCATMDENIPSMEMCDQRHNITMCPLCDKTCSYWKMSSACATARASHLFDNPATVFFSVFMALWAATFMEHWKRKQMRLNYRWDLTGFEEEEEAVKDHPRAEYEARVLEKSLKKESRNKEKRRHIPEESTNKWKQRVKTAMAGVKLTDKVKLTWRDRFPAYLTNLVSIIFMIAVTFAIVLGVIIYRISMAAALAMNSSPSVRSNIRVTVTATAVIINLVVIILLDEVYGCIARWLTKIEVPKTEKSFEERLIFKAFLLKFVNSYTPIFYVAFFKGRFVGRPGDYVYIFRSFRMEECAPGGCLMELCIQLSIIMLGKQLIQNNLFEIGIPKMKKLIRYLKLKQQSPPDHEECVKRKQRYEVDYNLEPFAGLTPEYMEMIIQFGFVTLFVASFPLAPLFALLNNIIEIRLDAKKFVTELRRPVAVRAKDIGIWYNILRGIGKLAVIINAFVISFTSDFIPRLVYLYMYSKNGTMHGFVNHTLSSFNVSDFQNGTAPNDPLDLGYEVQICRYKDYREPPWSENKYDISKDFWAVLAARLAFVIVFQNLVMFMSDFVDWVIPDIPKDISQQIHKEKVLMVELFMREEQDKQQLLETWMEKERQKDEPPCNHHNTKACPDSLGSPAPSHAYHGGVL
Kind of data set: Inhibition of human TMEM16A expressed in FRT cells co-expressing YFP assessed as decrease in iodide influx at 10 uM measured after 10 mins for 2 to 12 sec in presence of ATP by fluorescence assay. It counts as cell-based. The gist of the method:
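FRT cells stably coexpressing TMEM16A and YFP-H148Q; compound at 10 μM. Fluorescence quenching read in plate reader after iodide addition (activation) or iodide plus ATP addition (inhibition); initial rate of iodide influx computed as linear measure of channel function. Representative of two to four experiment sets.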

Data set [11] can be described thus: Suppression of ATP-stimulated elevation of cytoplasmic calcium level in Fischer rat thyroid cells co-expressing YFP and human CFTR at 10 uM incubated for 5 mins by fluo-4 dye based fluorescence assay. It counts as ADME. As to conditions: thyroid cell. The gist of the method:
as §3

Data set [12] can be described thus: Metabolic stability in rat hepatic microsomes assessed as parent compound remaining at 5 uM after 60 mins in presence of NADPH by LC-MS analysis. The note with it: liver microsomes, read-out: Stability. It counts as ADME, Microsome. A digest of the protocol:
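Compound at 5 μM incubated at 37 °C with rat liver microsomes (1 mg/mL) in potassium phosphate buffer with 1 mM NADPH; quenched with ice-cold EtOAc, centrifuged, supernatant analysed by LC/MS (C18, water/acetonitrile with 0.1% formic acid gradient, UV 254 nm) for parent remaining; mean ± SEM, n = 3.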

Structures are written as SMILES. Calls of active or inactive are those of the source. No cut-off for these calls is given here.

As for `CCN(CC)c1nc(Nc2ccc3ncsc3c2)nc(OC(C(F)(F)F)C(F)(F)F)n1`, the inhibition result in data set [1], in data set [2], in data set [8] and in [10] was “inactive” each time. For the same compound, the Activity entry in data set [3] is “Dose-dependent effect”; in [4] it was “Non-Toxic”; in data set [7], “Non-Toxic”; in data set [9], “Non-Toxic”; in data set [11], “Non-Toxic”. The solubility in data set [5] is no more than 10 µM. In addition, the result in data set [6] was inactive. For the same compound, in data set [12], the remaining at 1 h, 5 µM was 60%.
Turning to `CNc1nc(Nc2ccccc2)nc(OCC(F)(F)C(F)F)n1`, the inhibition result in [1], in [2], in data set [8] and in data set [10] was “inactive” in each case. In addition, the Activity entry was “Dose-dependent effect” in data set [3]; “Non-Toxic” in data set [4]; “Non-Toxic” in data set [7]; “Non-Toxic” in data set [9]; “Non-Toxic” in data set [11]. For the same compound, the solubility in data set [5] was no more than 10 µM. In addition, in data set [6], the outcome was inactive.

One may read the solubility as the dissolved amount per volume that the medium holds.

(Values after ChEMBL document CHEMBL3997791, “Nanomolar-Potency Aminophenyl-1,3,5-triazine Activators of the Cystic Fibrosis Transmembrane Conductance Regulator (CFTR) Chloride Channel for Prosecretory Therapy of Dry Eye Diseases” (J Med Chem, 2017).)
